High-throughput results from PubChem.
Shown are actives, neighbours in structure and some others; about 5.1% of the full set was active somewhere.
STAT3 inh – inhibitors of IL-6 induced STAT3 signaling; U3A cells, IL-6 STAT3-luciferase reporter, luminescence; host cell line lacks STAT1; inhibition, % at 5.5 µM; actives 0.89% (n = 190,000);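 active means inhibition above the mean inhibition across all screened compounds plus 3 SD, cut at about 44% in these data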
STAT1 act – activators of IFN-gamma induced STAT1 signaling. NIH 3T3 STAT1-luciferase reporter, luminescence; 100% = IFN-gamma alone, no compound. activation (% of control), % at 5.5 µM. actives 2.6% (n = 200,000);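 active means activation above the screen-wide mean activation plus 3 SD, cut at about 130% in these data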
STAT3 activator – activators of IL-6 induced STAT3 signaling | U3A cells, IL-6 STAT3-luciferase reporter, luminescence; 100% = signal with IL-6 EC80 alone | activation (% of control), % at 5.6 µM | actives 0.91% (n = 190,000) | AID 871;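 active means activation above the screen-wide mean of compound activation plus 3 SD, cut at about 130% in these data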
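Material: human STAT1-deficient U3A cells with stable STAT3-luciferase reporter / Probe or stimulus: IL-6 stimulus at 33 ng/mL final / Schedule: 1 h compound pre-exposure, 6 h IL-6 stimulation, 37 °C / Technique: luminescence / Read-out basis: percent of IL-6-only median luminescence / Control set: IL-6-only high control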
STAT1 inh – inhibitors of IFN-gamma induced STAT1 signaling; inhibition, % at 5.5 µM; AID 920; actives 0.35% (n = 200,000); NIH 3T3 STAT1-luciferase reporter, luminescence;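 active means inhibition above a set limit, the mean inhibition across all tested compounds plus 3 SD, cut at about 34% in these data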
NF-kB expr up – raises NF-kB expression in human neuronal cells | fold change at 12.5 µM | NF-kB reporter expression; active compounds read high | actives 1.6% (n = 190,000); in the data active means fold change above about 3.3
APP 5'UTR act – activates APP 5'UTR luciferase reporter; SH-SY5Y APP 5'UTR luciferase reporter, luminescence; zero percent = DMSO vehicle wells; activation, % at 2 µM; AID 1276; actives 1% (n = 190,000);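 active means activation above a set limit, based on mean plus 3 SD of controls, cut at about 140% in these data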
Numbers stand for hits; i = inactive; nt = no result shown.

SMILES	STAT3 inh	STAT1 act	STAT3 activator	STAT1 inh	NF-kB expr up	APP 5'UTR act
Cc1ccccc1OCc1nnc2c3cnn(C)c3ncn12	i	139	i	i	i	i
COc1ccc(-c2cc(C(=O)NCC3CCCO3)c3cc(C)ccc3n2)cc1 (configuration not stated)	i	133	i	i	i	i
O=C(CSc1nc2ccccc2s1)Nc1cc(S(=O)(=O)N2CCOCC2)ccc1O	i	i	i	i	i	i
O=C(c1cc2c(=O)n3ccccc3nc2s1)N1CCOCC1	i	131	i	i	i	i
COc1ccc(C(C(=O)NCCC(C)C)N(CCN2CCOCC2)C(=O)Cn2nnc3ccccc32)c(OC)c1 (configuration not stated)	i	i	i	i	i	i
O=C(Nc1ccc(S(=O)(=O)N2CCCCCC2)cc1)c1ccco1	i	i	i	i	3.82	i
COC(=O)C(C)Oc1ccc(Oc2nc(Cl)ccc2Cl)cc1 (configuration not stated)	i	i	i	i	i	i
O=C(NC(=S)N1CCCc2ccccc21)c1ccc(Cl)cc1	i	i	142.4	i	i	i
CCOc1ccccc1NC(=O)Cn1c(=O)n(-c2ccc(OC)cc2OC)c(=O)c2c(C)c(C(=O)N(CC)CC)sc21	i	i	i	i	i	i
NC(=O)Cn1c(=O)n(CCC(=O)NCCSCc2ccccc2)c(=O)c2ccccc21	i	i	i	i	i	i
Cc1ccc(NC(=O)ON=C2CCCC2)cc1	i	130	i	i	i	i
OC1CCCCC1Sc1nc2ccccc2s1 (configuration not stated)	i	130	i	i	i	i
COc1ccc2c(c1)CCc1c(C(=O)N(C)c3ccccc3)noc1-2	i	129	i	i	i	i
O=C(NCc1ccco1)c1cc(-c2cccs2)on1	i	130	i	i	5.2	i
CCCSc1nnc(Nc2ccccc2C)s1	i	129	i	i	i	i
Oc1c(CN2CCCCC2)cc(COCc2ccccc2)c2cccnc12	i	i	i	i	3.77	i
C/C(=C\c1ccccc1)C(=O)NCCCn1ccnc1	i	i	i	i	i	i
Cc1cccc(NC(=O)c2c(O)c3cccc4c3n(c2=O)CC4)c1	i	i	158	i	nt	i
CC(=O)c1cccc(NC(=O)C(=O)Nc2cccc3ccccc23)c1	i	137	i	i	i	i
C/C(=N\NC(=O)c1c(Br)c(C)nn1C)c1cccc(NC(=O)c2ccccc2F)c1	i	i	i	i	i	i
O=C1c2ccccc2C(=O)N1c1cccc(-c2nc3ccccc3o2)c1	i	i	i	i	i	i
CCC(=O)c1ccc(OCc2ccc(C(=O)OC)cc2)c(OC)c1	i	i	i	i	i	i
CCOC(=O)C1CCN(C(=O)Nc2ccc(Cl)cc2Cl)CC1	i	i	i	i	i	i
CCc1ccc(C(=O)COC(=O)[C@@H](NC(N)=O)[C@@H](C)CC)cc1	i	i	i	i	i	i
Cc1nn(C)c(C)c1S(=O)(=O)NC1CCCC1	i	i	i	i	i	i
SMILES	STAT3 inh	STAT1 act	STAT3 activator	STAT1 inh	NF-kB expr up	APP 5'UTR act
CN(C)/C=N/c1ncn(-c2ncc(C(F)(F)F)cc2Cl)n1	i	133.4	i	i	i	i
O=C(NCc1ccc(F)cc1)c1cc(-c2ccco2)on1	i	i	i	i	i	i
CCn1cnc2cc(NC(=O)c3cccs3)ccc21	i	135.3	i	i	i	i
O=C(O)C1CCCCC1C(=O)NCc1ccc(Cl)c(Cl)c1 (configuration not stated)	i	i	i	i	i	i
CCn1ncc(Br)c1C(=O)Nc1cc([N+](=O)[O-])ccc1C	i	i	i	i	i	i
Cn1c(SCc2ccc(F)cc2)nnc1-c1cccs1	i	140	i	i	i	i
CCNC(=S)NNC(=O)c1cc(-c2ccc(OCC)cc2)nc2ccccc12	98.9	i	i	86.2	5.5	i
CCOC(=O)/C(N=Nc1ccc2c(c1)OCO2)=C(\C)O	i	137.0	i	i	i	i
COC(=O)c1c(NC(NC(=O)C(C)C)C(Cl)(Cl)Cl)sc2c1CCCC2 (configuration not stated)	i	i	i	i	i	i
Cc1csc2ncc(C(=O)NCc3ccco3)c(=O)n12	i	i	i	i	i	i
CS(=O)(=O)N1CCC(C(=O)N2CCN(c3ccc(F)cc3)CC2)CC1	i	i	i	i	i	i
Cc1ccc(C(=O)Nc2ccncc2)o1	i	i	i	i	i	i
Cc1ccc(-c2nn(-c3ccccc3)cc2C=O)o1	i	143	i	i	4.5	144
C=CCc1cccc(C=Nc2cc(Br)ccc2O)c1O	i	i	i	i	i	i
CC1=Nc2ccccc2N=C(NC(=O)c2ccccc2)C1c1ccc(Cl)cc1 (configuration not stated)	i	i	i	i	i	i
O=[N+]([O-])c1cccc(-c2csc(Nc3ccccc3)n2)c1	i	143	147	i	i	i
CN1C(=O)/C(=C/C=C2\SCCN2C)N(C)C1=S	i	132	i	i	5.3	i
Cc1ccc2c(CN3CCC(C)CC3)cc(=O)oc2c1	i	138	i	i	4.1	i
Cc1nc(NC2=NCN(CC3CCCO3)CN2)nc2ccccc12 (configuration not stated)	i	i	i	i	nt	i
CC(=O)c1cccc(NS(=O)(=O)c2ccc(N/C=C\C(=O)c3ccc(C)cc3)cc2)c1	i	i	i	i	i	i
Cc1cc2oc(=O)cc(Cn3nnc(-c4ccc(Cl)cc4)n3)c2cc1C(C)C	i	i	i	i	i	i
CC(/C=C/c1cccc([N+](=O)[O-])c1)=N\NC(=O)c1ccncc1	i	i	i	i	i	i
c1ccc(CSc2ccc(-c3ccccn3)nn2)cc1	i	i	i	i	6.5	139
O=C(N/N=C/C1C(c2ccccc2)C1(Cl)Cl)c1cccc(Cl)c1 (configuration not stated)	i	i	i	i	i	i
O=C(c1cc2cc(Br)ccc2o1)N1CCCCC1	i	134	i	i	i	i
SMILES	STAT3 inh	STAT1 act	STAT3 activator	STAT1 inh	NF-kB expr up	APP 5'UTR act
O=c1oc(-c2ccccc2)nc2sc3c(c12)CCCC3	i	136	i	i	6.1	i
C/C(=N\NC(=O)c1ccccc1F)c1ccc2c(c1)Nc1ccccc1S2	i	132	i	i	i	i
CCOc1ccc(-c2cc(C(=O)O)c3ccccc3n2)c(OCC)c1	i	i	135.0	i	i	i
c1ccc(-c2ncc3c(ccc4ccccc43)n2)cc1	i	141	i	i	i	i
CN(CCc1ccccn1)C(=O)CCc1nnc(CCCc2ccccc2)o1	i	133	i	i	i	i
COc1ccc(-n2cnc3sc(-c4ccccc4)cc3c2=O)cc1	i	149	i	i	3.5	i
O=C1c2ccccc2C(=O)N1CCSc1ccccc1	i	138	i	i	i	i
NC(=O)CSc1nnnn1-c1ccccc1Cl	i	i	i	i	i	i
COc1ccc(NC(=O)CSc2ccc3ccccc3c2)cc1S(=O)(=O)N1CCCCC1	i	i	i	i	i	i
CCOc1ccc(OCC(=O)Nc2nccs2)cc1	95	i	i	61	i	157
CCOC(=O)/C=C/C(=O)Nc1nccs1	i	i	i	i	i	i
